Data: ChEMBL document CHEMBL3286357, “Design, synthesis and pharmacological evaluation of novel substituted quinoline-2-carboxamide derivatives as human dihydroorotate dehydrogenase (hDHODH) inhibitors and anticancer agents” (Eur J Med Chem, 2014)

Tests used:
[1] = Retention time of compound by HPLC analysis; type: physicochemical
[2] = Antiproliferative activity against human Hep3B cells at 33.33 ug/ml for 24 hrs by MTT assay; type: functional, Hep 3B2
Procedure, shortened: (§1)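 HEP-3B or A-375 cells were grown in DMEM with 10% FBS, 5% HBSS, penicillin, streptomycin and amphotericin B at 37 C and 5% CO2. Cells were seeded at 2 × 10^4 per well and preincubated for 24 h. They were then exposed to ten 1:3 serial dilutions from a top concentration of 100, made from 2% DMSO stocks. MTT was added for 3 h, formazan was dissolved in DMSO, and A550 was read. Wells were run in triplicate across three independent experiments. IC50 came from dose-response curves.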

A-375 [3] = test: Antiproliferative activity against human A375 cells at 0.02 ug/ml for 24 hrs by MTT assay; type: functional; conditions: A-375, 24 h; procedure, shortened: as §1
[4] = Antiproliferative activity against human Hep3B cells at 0.14 ug/ml for 24 hrs by MTT assay; type: functional, Hep 3B2; procedure, shortened: as §1
HEP-3B (human hepatoma) = test: Antiproliferative activity against human Hep3B cells for 24 hrs by MTT assay
[5] = Antiproliferative activity against human Hep3B cells at 0.02 ug/ml for 24 hrs by MTT assay; type: functional, Hep 3B2; procedure, shortened: as §1
A-375 [6] = test: Antiproliferative activity against human A375 cells at 0.14 ug/ml for 24 hrs by MTT assay; type: functional; conditions: A-375, 24 h; procedure, shortened: as §1
A-375 [7] = test: Antiproliferative activity against human A375 cells at 0.05 ug/ml for 24 hrs by MTT assay; type: functional; conditions: A-375, 24 h; procedure, shortened: as §1
A-375 [8] = test: Antiproliferative activity against human A375 cells at 0.01 ug/ml for 24 hrs by MTT assay; type: functional; conditions: A-375, 24 h; procedure, shortened: as §1
A-375 [9] = test: Antiproliferative activity against human A375 cells at 3.7 ug/ml for 24 hrs by MTT assay; type: functional; conditions: A-375, 24 h; procedure, shortened: as §1
[10] = target: Dihydroorotate dehydrogenase (quinone), mitochondrial (Homo sapiens, UniProt Q02127); test: Inhibition of recombinant human DHODH activity after 20 mins by DCIP dye based colorimetric analysis in presence of 1 mM L-dihydroorotate and 0.1 mM CqD
A-375 [11] = test: Antiproliferative activity against human A375 cells at 1.23 ug/ml for 24 hrs by MTT assay; type: functional; conditions: A-375, 24 h; procedure, shortened: as §1
A-375 (human melanoma) = test: Antiproliferative activity against human A375 cells for 24 hrs by MTT assay; conditions: A-375, 24 h
[12] = Antiproliferative activity against human Hep3B cells at 11.11 ug/ml for 24 hrs by MTT assay; type: functional, Hep 3B2; procedure, shortened: as §1
[13] = Antiproliferative activity against human Hep3B cells at 100 ug/ml for 24 hrs by MTT assay; type: functional, Hep 3B2; procedure, shortened: as §1
A-375 [14] = test: Antiproliferative activity against human A375 cells at 0.41 ug/ml for 24 hrs by MTT assay; type: functional; conditions: A-375, 24 h; procedure, shortened: as §1
[15] = Antiproliferative activity against human Hep3B cells at 0.41 ug/ml for 24 hrs by MTT assay; type: functional, Hep 3B2; procedure, shortened: as §1
[16] = Antiproliferative activity against human Hep3B cells at 0.05 ug/ml for 24 hrs by MTT assay; type: functional, Hep 3B2; procedure, shortened: as §1
A-375 [17] = test: Antiproliferative activity against human A375 cells at 100 ug/ml for 24 hrs by MTT assay; type: functional; conditions: A-375, 24 h; procedure, shortened: as §1
A-375 [18] = test: Antiproliferative activity against human A375 cells at 33.33 ug/ml for 24 hrs by MTT assay; type: functional; conditions: A-375, 24 h; procedure, shortened: as §1
[19] = Antiproliferative activity against human Hep3B cells at 0.01 ug/ml for 24 hrs by MTT assay; type: functional, Hep 3B2; procedure, shortened: as §1
[20] = Antiproliferative activity against human Hep3B cells at 1.23 ug/ml for 24 hrs by MTT assay; type: functional, Hep 3B2; procedure, shortened: as §1
[21] = Antiproliferative activity against human Hep3B cells at 3.7 ug/ml for 24 hrs by MTT assay; type: functional, Hep 3B2; procedure, shortened: as §1
A-375 [22] = test: Antiproliferative activity against human A375 cells at 11.11 ug/ml for 24 hrs by MTT assay; type: functional; conditions: A-375, 24 h; procedure, shortened: as §1

Dihydroorotate dehydrogenase (quinone), mitochondrial, sequence (Q02127 whole entry): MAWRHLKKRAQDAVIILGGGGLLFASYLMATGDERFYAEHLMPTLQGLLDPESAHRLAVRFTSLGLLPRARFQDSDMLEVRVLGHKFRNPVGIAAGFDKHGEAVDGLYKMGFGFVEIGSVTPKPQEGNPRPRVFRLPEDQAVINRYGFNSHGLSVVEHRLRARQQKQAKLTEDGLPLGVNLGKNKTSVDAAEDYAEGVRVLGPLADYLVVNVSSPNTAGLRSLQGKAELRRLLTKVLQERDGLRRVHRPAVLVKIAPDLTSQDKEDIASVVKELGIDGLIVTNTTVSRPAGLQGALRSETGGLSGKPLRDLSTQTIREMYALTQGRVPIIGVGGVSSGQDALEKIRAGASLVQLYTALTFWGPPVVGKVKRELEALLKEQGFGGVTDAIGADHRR

## COc1ccc2nc(C(=O)Nc3ccc(-c4ccccc4)cc3)c(C)c(C(=O)O)c2c1
[1]
  Retention_time: 7.4 min
[2]
  inhibition at 33.33 µg/mL: 33.6%
A-375 [3]
  inhibition at 0.02 µg/mL: 0.68%
[4]
  inhibition at 0.14 µg/mL: 2.01%
HEP-3B (human hepatoma)
  IC50: > 100 µM
[5]
  inhibition at 0.02 µg/mL: 0.05%
A-375 [6]
  inhibition at 0.14 µg/mL: 3.65%
A-375 [7]
  inhibition at 0.05 µg/mL: 1.26%
A-375 [8]
  inhibition at 0.01 µg/mL: 0.35%
A-375 [9]
  inhibition at 3.7 µg/mL: 33.6%
[10]
  IC50: 1.09 µM
A-375 [11]
  inhibition at 1.23 µg/mL: 21.3%
A-375 (human melanoma)
  IC50: 9.43 µM
[12]
  inhibition at 11.11 µg/mL: 28.3%
[13]
  inhibition at 100 µg/mL: 72.5%
A-375 [14]
  inhibition at 0.41 µg/mL: 11.3%
[15]
  inhibition at 0.41 µg/mL: 5.31%
[16]
  inhibition at 0.05 µg/mL: 0.65%
A-375 [17]
  inhibition at 100 µg/mL: 70.2%
A-375 [18]
  inhibition at 33.33 µg/mL: 58.3%
[19]
  inhibition at 0.01 µg/mL: -0.12%
[20]
  inhibition at 1.23 µg/mL: 11.2%
[21]
  inhibition at 3.7 µg/mL: 19.4%
A-375 [22]
  inhibition at 11.11 µg/mL: 47.9%
